Measured values reported in the RNAGym collection of RNA variant scans (doi:10.1101/gad.245936.114).
Fewer inactive variants are shown than the library holds.

B1: tRNA (parent)
chain: CUCUCGGUAGCCAAGUUGGUUUAAGGCGCAAGACUUUAAUUUAUCACUACGAAAUCUUGAGAUCGGGCGUUCGACUCGCCCCCGGGAGAUUUUUUCCUCGAGCAA

Variants of: B1
Test: nonsense suppression (GFP-seq) (ratio to wild type); higher = more function; SUP4oc tRNA, yeast GFP reporter sort-seq
Method in brief: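 Yeast were grown in raffinose/galactose medium with 80 mg/L adenine, each strain bearing a genome-integrated ochre-suppressor tRNA variant from a ~3% random-mutation library, a galactose-driven GFP ochre reporter, and RFP. After sorting into GFP/RFP bins, every bin was sequenced on an Illumina platform at phred ≥30. The GFPSEQ value, a measure of nonsense suppression, is the weighted bin median GFP/RFP relative to the unmutated parent tRNA, using each variant's estimated cell share per bin as the weight. Only variants with ≥100 reads and ≥30 cells were included.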

| Variant | nonsense suppression |
| --- | --- |
| U4C G6U G28A | 0.427 |
| U4C U57A | 0.609 |
| U4C U57G | 0.0337 |
| C5U U55C G88A | ≤ 0.026 |
| C5G U76G | ≤ 0.026 |
| C3U U8G A54U U58G C83U | ≤ 0.026 |
| U4C C12U | 0.745 |
| U4G U63A | 0.199 |
| U4C U8A | 0.0441 |
| C5G A74G | ≤ 0.026 |
| U4A U17G G69A G78U | ≤ 0.026 |
| C3U U4C | 0.859 |
| U4G U22A | 0.216 |
| U4G U22G | 0.492 |
| U4G A14U G26A | ≤ 0.026 |
| U4C A13G | 0.774 |
| U4C A13U | 1.12 |
| U4C A13C | 1.05 |
| C5A U16G G88U | ≤ 0.026 |
| C3U U63A | 0.12 |
| C5U A30U | 0.138 |
| U4G A33G | 0.0332 |
| U4C A14U | 0.0343 |
| C5A U63A G66C | ≤ 0.026 |

| Variant | nonsense suppression |
| --- | --- |
| C5U A14G U55G | ≤ 0.026 |
| U4C C34G C82U | 0.179 |
| U4G U20G U22A | 0.21 |
| C5G U16A U22C U57C C72U A87C | ≤ 0.026 |
| C5A U8C G15C A60C | ≤ 0.026 |
| C5U U20C | ≤ 0.026 |
| U4A G85A | 0.0324 |
| U4G U57G | 0.0369 |
| U4C C11U | 0.109 |
| U4A C5A | 0.0374 |
| U4G U20G | 0.834 |
| U4G U20A | 0.0644 |
| C5U U17C | 0.0495 |
| C5A G15A A33G | ≤ 0.026 |
| C5G U55C G69C G86U | ≤ 0.026 |
| U4C U58G A74C | ≤ 0.026 |
| C5U A13C | 0.0679 |
| U4C C68U U76C | 1.13 |
| C5A G19C A62G | ≤ 0.026 |
| U4C G26U C34G U35A C82A | ≤ 0.026 |
| C5G A87U | ≤ 0.026 |
| U4G C75U | 1.1 |
| U4A G7U U76A | ≤ 0.026 |
| U4G C68G | 0.0622 |

| Variant | nonsense suppression |
| --- | --- |
| U4G A54U | 0.469 |
| U4A U20C A31U U71G C80A | ≤ 0.026 |
| C5U | 0.096 |
| U4G C5G U17C U63C A74U | ≤ 0.026 |
| C5U G7U G25A | ≤ 0.026 |
| U4C A31U U57G G88U | ≤ 0.026 |
| U4G G7A | 0.0974 |
| C5A U8C A9U C80A | ≤ 0.026 |
| C3U G85A | 0.528 |
| U4C U55A G67A C79G C83G | ≤ 0.026 |
| C5U U76A C79A | ≤ 0.026 |
| C5A A23C A31G G61A | ≤ 0.026 |
| U4C A54C | 1.01 |
| C3U U57C G69A G73A G85A | ≤ 0.026 |
| U4A U63A | 0.155 |
| C3U U8G U58G C80A C82G G86C | ≤ 0.026 |
| U4G G18C G28A A74G | ≤ 0.026 |
| U4G U20C A33G | 0.0309 |
| U4C C29U | 1.03 |
| U4C C29A | 1.11 |
| U4G U16C | 0.882 |
| U4G | 1.16 |
| U4A | 0.693 |
| U4C | 0.585 |

| Variant | nonsense suppression |
| --- | --- |
| C5U A9G | 0.0324 |
| U4C C80U | 0.651 |
| C3U U16G | 0.22 |
| C3U U16A | 0.16 |
| C5G C12A G59U | ≤ 0.026 |
| U4A A23G | 0.288 |
| U4C G7U U8C G69C | ≤ 0.026 |
| C5A G7U U17C | ≤ 0.026 |
| C3U U20G G85A | 0.214 |
| U4C G15A U21A | 0.214 |
| U4G C72G | 0.0909 |
| C3U U20G | 0.194 |
| U4C A31U | 1.04 |
| U4A A14U | 0.0276 |
| U4A A14G | 0.0942 |
| U4G G32A A33G | ≤ 0.026 |
| U4A U20A | 0.072 |
| U4G C12G | 0.0311 |
| U4C U35G G61A G78A C83A G86C | ≤ 0.026 |
| C5A A9C A24G G85A | ≤ 0.026 |
| U4C A30U | 0.0792 |
| C5U A23G | 0.0405 |
| U4G C81U | 0.161 |
| C5U G28C A30G A33U | ≤ 0.026 |

| Variant | nonsense suppression |
| --- | --- |
| C5A A30G | 0.0272 |
| C3U G86A | 1.07 |
| U4C A33G | 0.0434 |
| U4G C5U | 0.0955 |
| C5G G78U | 0.0283 |
| U4G G6A | 0.0297 |
| C5G A33G G65A G66C | ≤ 0.026 |
| C5U G10A A13G G73A C75A G86C | ≤ 0.026 |
| U4G C79U | 0.173 |
| C5G A13U G19U U35G A87G | ≤ 0.026 |
| U4C U21C G67A | 0.0868 |
| U4A U17A U22C | 0.0499 |
| U4A G61U | 0.194 |
| C5U G85A | 0.08 |
| C5U G85U | 0.0303 |
| C5G G7U C11G | ≤ 0.026 |
| C5U C80G | ≤ 0.026 |
| U4G G59A | 0.0506 |
| U4A C5G G59A | ≤ 0.026 |
| U4C A13G C83U | 0.334 |
| C3U G78A | 0.0608 |
| C5U A87G | 0.0561 |
| U4C U22G G26U G73C G78C | ≤ 0.026 |
| C3U U21G G85C | 0.417 |

| Variant | nonsense suppression |
| --- | --- |
| U4G G66A | 0.0774 |
| U4A U20C C83A | ≤ 0.026 |
| C5G G84U | 0.475 |
| U4G G73U | 0.0898 |
| U4G G73C | 0.0291 |
| C3U U20A G26A | ≤ 0.026 |
| U4G G18C A24G G61C C81A | 0.057 |
| C5A A14U A33C U55C | ≤ 0.026 |
| U4A A30G | 0.0267 |
| U4A U17A | 0.174 |
| C5G G6A A33U U35G U70C | ≤ 0.026 |
| U4A C11U | 0.0306 |
| C5U A62C G65C U70G U71A | ≤ 0.026 |
| U4A C77U | 0.0506 |
| U4C A62U | 0.272 |
| U4A G19U | ≤ 0.026 |
| U4C A24U | 0.84 |
| U4C A24G | 0.31 |
| U4C A24C | 1.06 |
| U4C U20C | 1.05 |
| C5G U55C U70C | ≤ 0.026 |
| C5U U63A | 0.0305 |
| U4C C12G C64G G66C | ≤ 0.026 |
| U4G A89U | 0.0348 |

| Variant | nonsense suppression |
| --- | --- |
| U4C U35C G69C | ≤ 0.026 |
| C5U A60C | 0.0867 |
| U4C U17C | 1.04 |
| C5U G69A | ≤ 0.026 |
| C5G C12G | 0.174 |
| U4A G10A U21G G28C | ≤ 0.026 |
| C5G A13G G78U | ≤ 0.026 |
| C3U G73A | 0.0656 |
| C5U G66U G78A | ≤ 0.026 |
| U4G C77A | 0.0479 |
| U4G C77U | 0.0723 |
| U4C A13U G78A | 0.424 |
| C3U U76A | 0.0398 |
| C3U U76C | 0.17 |
| C3U U21A | 0.196 |
| C3U U21G | 0.137 |
| C3U G78C A89U | ≤ 0.026 |
| U4C A31G G65A | ≤ 0.026 |
| C5G G6C A9C A89C | ≤ 0.026 |
| U4C U35A C83A | ≤ 0.026 |
| U4C C27U G61A | 0.205 |
| C5U U21A | ≤ 0.026 |
| C5U G6U G84C | ≤ 0.026 |
